Measured values from different studies.
Protocols differ between the studies behind these lines.
Genome polyprotein protease: Genome polyprotein, protease (ZIKV, UniProt A0A024B7W1)
USP14: Ubiquitin carboxyl-terminal hydrolase 14 (USP14, Homo sapiens, UniProt P54578)
MAPKAPK3: MAP kinase-activated protein kinase 3 (MAPKAPK3, Homo sapiens, UniProt Q16644)
Cacna1b: Voltage-dependent N-type calcium channel subunit alpha-1B (Cacna1b, Rattus norvegicus, UniProt Q02294)
DPP9: Dipeptidyl peptidase 9 (DPP9, Homo sapiens, UniProt Q86TI2)

SMILES	target	assay	conditions	inhibition [%]
C[C@@H]1O[C@@H](OC[C@H]2O[C@@H](Oc3c(-c4ccc(O)c(O)c4)oc4cc(O)cc(O)c4c3=O)[C@H](O)[C@@H](O)[C@@H]2O)[C@H](O)[C@H](O)[C@H]1O	Genome polyprotein protease	enzyme activity, inhibitor	200 µM, pH 8.5	95.4
CCCCCCCCCCCC(=O)OC[C@@H](COP(=O)(O)OCCNC(=O)c1ccc(Cn2c(=O)[nH]c3c(N)nc(OCCOC)nc32)cc1)OC(=O)CCCCCCCCCCC	Alpha-1A adrenergic receptor (Adra1a, Rattus norvegicus, UniProt P43140)	ligand displacement, radioligand	10 µM	-11
O=c1c(O)c(-c2ccc(O)c(O)c2)oc2cc(O)cc(O)c12	Genome polyprotein protease	enzyme activity, inhibitor, FRET	100 µM, pH 7	37
CC(C)C[C@H](NC(=O)[C@H]1O[C@@H]1C(=O)O)C(=O)NCCCCN=C(N)N	Cathepsin B (CTSB, Homo sapiens, UniProt P07858)	enzyme activity, inhibitor	5 nM	77
Cn1c(=O)c2ncnnc2n(C)c1=O	USP14	enzyme activity, inhibitor	17 µM	96
Cn1cc(-c2cc(F)cc(N3CCn4c(cc5c4CCCC5)C3=O)c2CO)cc(Nc2ccc(N3CCN(C4COC4)CC3)cn2)c1=O	MAPKAPK3	enzyme activity, inhibitor	0.1 µM	9
O=C1N=C(N2CCCCN2)S/C1=C\c1ccc(F)cc1O	5-hydroxytryptamine receptor 7 (HTR7, Homo sapiens, UniProt P34969)	ligand displacement, radioligand	10 µM	< 10
COc1cc(Nc2ncc(F)c(Nc3ccc4c(n3)NC(=O)C(C)(C)O4)n2)cc(OC)c1OC	Mitogen-activated protein kinase kinase kinase kinase 1 (MAP4K1, Homo sapiens, UniProt Q92918)	binding, competition with immobilised ligand	10 µM	70
Cc1ncc(C)n2nc(/C=C/c3nc(N4CCCC4)cc(N4CCOCC4)n3)nc12	C-C chemokine receptor type 2 (CCR2, Homo sapiens, UniProt P41597)	cell-free assay	10 µM	10
C[C@H](C(=O)N[C@H]1COc2ccccc2[C@@H]1S(C)(=O)=O)c1ccc(F)cc1	Cacna1b	cell-free assay	10 µM	11
N=C(N)c1ccc2cc(OC(=O)c3ccc(N=C(N)N)cc3)ccc2c1	USP14	enzyme activity, inhibitor	10 µM	0
C#Cc1n[nH]c2c(-c3cn([C@@H](C)c4ccccn4)c(=O)[nH]c3=O)cc(F)cc12	Cyclin-dependent kinase 8, with cyclin C (CDK8, Homo sapiens, UniProt P49336)	enzyme activity, inhibitor	0.1 µM	-1.7
CN(C)C(=O)COC(=O)Cc1ccc(OC(=O)c2ccc(NC(=N)N)cc2)cc1	DPP9	enzyme activity, inhibitor	10 µM	18
OC(CCN1CC=C(c2ccc(F)cc2)CC1)c1ccc(F)c2ccccc12 (stereo not shown)	Plasmepsin II (Plasmodium falciparum, UniProt P46925)	enzyme activity, inhibitor	5 µM	18
Cn1cc(-c2cccc(N3CCc4c(sc5c4CC(C)(C)C5)C3=O)c2CO)cc(Nc2ccncn2)c1=O	MAPKAPK3	enzyme activity, inhibitor	1 µM	4
O=C(O)c1cc(O)c(O)c(O)c1	Genome polyprotein protease	enzyme activity, inhibitor, FRET	100 µM, pH 7	15
CC(C)N1CCC[C@H]1CNC(=O)c1cn(C2CCCC2)c(=O)c2c1c1ccccc1n2C	Cacna1b	ligand displacement, radioligand	10 µM	2
Cn1c(=O)c2c(ncn2C)n(C)c1=O	Genome polyprotein protease	enzyme activity, inhibitor, FRET	100 µM, pH 7	6
C#Cc1n[nH]c2c(-c3cn([C@@H](C)c4ccccc4)c(=O)[nH]c3=O)cc(F)cc12	Dual specificity protein kinase CLK3 (CLK3, Homo sapiens, UniProt P49761)	enzyme activity, inhibitor	0.1 µM	-0.8
O=C(Nc1cccnn1)N1CCN([C@@H]2CCOc3cc(C(F)(F)F)ccc32)CC1	Oxysterols receptor LXR-beta (NR1H2, Homo sapiens, UniProt P55055)	cell-free assay	20 µM	-6
CCOC(=O)c1ccc(OC(=O)CCCCCNC(=N)N)cc1	DPP9	enzyme activity, inhibitor	10 µM	14
O=c1cc(-c2ccccc2)oc2cc(O)cc(O)c12	Genome polyprotein protease	enzyme activity, inhibitor, FRET	100 µM, pH 7	19
N#Cc1ccc(NCCNCC(=O)N2N=CCC2C#N)nc1 (stereo not shown)	DPP9	enzyme activity, inhibitor	1 µM	49
CCN(CC)CCCC[C@H](NC(=O)[C@H](CC(C)C)NC(=O)[C@H](C)NC(=O)[C@H](Cc1ccccc1)NC(=O)c1ccc(C(C)(C)C)cc1)C(=O)N[C@@H](CO)C(=O)OC	C-X-C chemokine receptor type 2 (CXCR2, Homo sapiens, UniProt P25025)	ligand displacement, radioligand	10 µM	-12
Oc1cc(O)c2c(c1)O[C@H](c1cc(O)c(O)c(O)c1)[C@H](O)C2	Genome polyprotein protease	enzyme activity, inhibitor, FRET	100 µM, pH 7	7
